The source made the active and inactive calls. No cut-off for these calls is given here.
Legend:
D(2) dopamine receptor [1] = molecular target: T1, D(2) dopamine receptor (Homo sapiens, UniProt P14416); test: Displacement of [3H]spiperone from human dopamine D2long receptor expressed in CHO cells; assay type: cell-based
Method in brief: (§1)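 Membranes from CHO cells stably expressing each receptor, 2–6 μg protein per tube, competed against [³H]spiperone at 0.2 nM final. Competition curves were analyzed by nonlinear regression to give Ki.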

D(1A) dopamine receptor = D(1A) dopamine receptor (Sus scrofa, UniProt P50130); test: Displacement of [3H]SCH23390 from dopamine D1 receptor in porcine striatal membranes
D(1A) dopamine receptor, sequence (P50130 whole entry): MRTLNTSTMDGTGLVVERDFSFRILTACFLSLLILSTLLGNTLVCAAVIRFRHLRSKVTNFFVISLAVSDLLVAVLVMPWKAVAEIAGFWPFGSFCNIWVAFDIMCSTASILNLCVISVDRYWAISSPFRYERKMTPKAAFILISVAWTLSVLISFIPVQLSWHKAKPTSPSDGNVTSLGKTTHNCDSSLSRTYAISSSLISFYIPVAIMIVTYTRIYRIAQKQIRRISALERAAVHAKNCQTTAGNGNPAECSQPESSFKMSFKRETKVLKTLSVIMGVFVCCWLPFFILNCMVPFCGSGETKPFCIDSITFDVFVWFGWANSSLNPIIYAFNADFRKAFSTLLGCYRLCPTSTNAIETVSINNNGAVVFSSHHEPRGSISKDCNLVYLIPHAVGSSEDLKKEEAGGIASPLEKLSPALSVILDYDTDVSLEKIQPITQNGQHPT

Homo sapiens [2] = species: Homo sapiens; test: Selectivity ratio of Ki for human dopamine D3 receptor to Ki for human dopamine D4.4 receptor
[3] = Displacement of [3H]prazosin from adrenergic alpha1 receptor in porcine cortical membranes; assay type: cell membranes, Sus scrofa
Method in brief: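 Porcine cerebral cortex homogenate, 40 μg/mL protein per tube, with 0.2 nM [³H]prazosin. Protein was measured by Lowry. Competition curves were fitted by nonlinear regression.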

D(2) dopamine receptor [4] = molecular target: T1, D(2) dopamine receptor; test: Displacement of [3H]spiperone from human dopamine D2short receptor expressed in CHO cells; assay type: cell-based; method in brief: as §1
[5] = Displacement of [3H]WAY100635 from 5-HT1A receptor in porcine cortical membranes
Homo sapiens [6] = species: Homo sapiens; test: Selectivity ratio of Ki for human dopamine D2short receptor to Ki for human dopamine D4.4 receptor
D(3) dopamine receptor = D(3) dopamine receptor (Homo sapiens, UniProt P35462); test: Displacement of [3H]spiperone from human dopamine D3 receptor expressed in CHO cells; assay type: cell-based; method in brief: as §1
D(3) dopamine receptor, sequence (P35462 whole entry): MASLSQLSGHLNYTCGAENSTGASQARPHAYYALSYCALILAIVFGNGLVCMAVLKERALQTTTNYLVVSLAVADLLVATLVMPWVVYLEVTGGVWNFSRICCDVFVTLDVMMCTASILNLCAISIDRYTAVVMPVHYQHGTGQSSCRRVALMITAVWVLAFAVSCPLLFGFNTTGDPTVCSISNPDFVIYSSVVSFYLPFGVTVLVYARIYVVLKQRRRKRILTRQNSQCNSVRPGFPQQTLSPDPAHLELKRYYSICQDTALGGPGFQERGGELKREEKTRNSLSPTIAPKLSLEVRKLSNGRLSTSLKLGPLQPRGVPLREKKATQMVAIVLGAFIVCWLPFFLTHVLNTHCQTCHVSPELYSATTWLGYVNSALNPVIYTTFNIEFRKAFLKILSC

Homo sapiens [7] = species: Homo sapiens; test: Selectivity ratio of Ki for human dopamine D2long receptor to Ki for human dopamine D4.4 receptor
CHO10001 = test: Neutral antagonist activity at human dopamine D4.2 receptor expressed in CHO10001 cells assessed as inhibition of [3H]thymidine incorporation relative to quinpirole; assay type: functional, cell-based
Method in brief: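 Growing D4.2-expressing CHO10001 cells were stimulated with test compound and given 0.02 μCi [³H]thymidine per well; incorporation was measured. Data from four dose-response experiments were normalized and pooled to give means per concentration, and compared with the full agonist quinpirole.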

D(4) dopamine receptor = molecular target: T2, D(4) dopamine receptor (Homo sapiens, UniProt P21917); test: Displacement of [3H]spiperone from human dopamine D4.4 receptor expressed in CHO cells; assay type: cell-based; method in brief: as §1
T2 sequence (P21917 whole entry): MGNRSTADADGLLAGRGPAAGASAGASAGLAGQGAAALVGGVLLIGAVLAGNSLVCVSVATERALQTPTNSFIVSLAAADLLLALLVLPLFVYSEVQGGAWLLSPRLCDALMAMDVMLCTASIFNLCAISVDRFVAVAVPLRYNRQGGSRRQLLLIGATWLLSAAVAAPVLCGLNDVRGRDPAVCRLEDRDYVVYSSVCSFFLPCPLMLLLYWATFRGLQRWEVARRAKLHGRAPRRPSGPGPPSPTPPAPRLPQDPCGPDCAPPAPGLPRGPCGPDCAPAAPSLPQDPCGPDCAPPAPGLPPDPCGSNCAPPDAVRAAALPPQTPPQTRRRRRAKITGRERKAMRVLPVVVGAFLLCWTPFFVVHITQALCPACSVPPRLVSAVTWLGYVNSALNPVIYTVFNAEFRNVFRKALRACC

[8] = Lipophilicity, log P of the compound at pH 7.4 by HPLC method; settings: buffer
[9] = molecular target: 5-hydroxytryptamine receptor 2A (Sus scrofa, UniProt P50129); test: Displacement of [3H]ketanserin from 5-HT2 receptor in porcine cortical membranes; assay type: cell membranes
5-hydroxytryptamine receptor 2A, sequence (P50129 whole entry): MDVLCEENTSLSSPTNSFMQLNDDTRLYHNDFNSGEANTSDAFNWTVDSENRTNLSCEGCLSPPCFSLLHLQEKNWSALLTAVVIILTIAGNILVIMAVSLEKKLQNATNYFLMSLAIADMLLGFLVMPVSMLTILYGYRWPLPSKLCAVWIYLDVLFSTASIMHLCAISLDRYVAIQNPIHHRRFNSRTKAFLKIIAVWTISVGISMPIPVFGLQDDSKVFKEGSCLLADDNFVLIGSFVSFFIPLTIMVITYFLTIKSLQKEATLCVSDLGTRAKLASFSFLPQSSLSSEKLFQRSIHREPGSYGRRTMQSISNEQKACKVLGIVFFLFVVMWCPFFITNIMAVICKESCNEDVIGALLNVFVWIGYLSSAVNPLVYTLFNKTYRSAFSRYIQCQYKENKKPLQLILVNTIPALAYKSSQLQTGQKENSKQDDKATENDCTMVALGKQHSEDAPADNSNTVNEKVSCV
Method in brief: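 Porcine cerebral cortex homogenate, 110 μg/mL protein per tube, with 0.5 nM [³H]ketanserin. Protein was measured by Lowry. Competition curves were fitted by nonlinear regression.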

[10] = molecular target: T3, D(4) dopamine receptor (Rattus norvegicus) (UniProt P30729); test: Binding affinity to dopamine D4 receptor in Wistar rat frontal cortex at 5 nmol/L after 30 mins using cresyl violet staining by In vitro autoradiography in presence of 10 uM non-radiolabeled compound; assay type: tissue-based; settings: tested as the 18F-labelled form
T3 sequence (whole entry): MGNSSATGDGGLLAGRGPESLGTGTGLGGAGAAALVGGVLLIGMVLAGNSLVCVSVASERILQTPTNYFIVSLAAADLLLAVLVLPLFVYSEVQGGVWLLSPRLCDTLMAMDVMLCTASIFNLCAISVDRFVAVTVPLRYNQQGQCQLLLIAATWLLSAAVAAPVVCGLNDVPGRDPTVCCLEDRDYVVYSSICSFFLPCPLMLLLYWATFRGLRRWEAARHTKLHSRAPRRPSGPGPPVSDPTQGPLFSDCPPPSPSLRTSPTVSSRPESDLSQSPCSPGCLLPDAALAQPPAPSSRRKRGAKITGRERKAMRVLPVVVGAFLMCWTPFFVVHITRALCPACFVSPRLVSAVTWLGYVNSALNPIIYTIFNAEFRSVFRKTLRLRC
Method in brief: (§2)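 Horizontal 20 μm cryostat sections of brains from Wistar rats (4–6 months, 230–250 g) were used. After a 10 min preincubation in 50 mmol/L Tris-HCl pH 7.4 at 22 °C, slices were incubated 30 min with ¹⁸F-radioligand (5 nmol/L, or 10 nmol/L for one tracer). Nonspecific binding was taken with 10 μmol/L spiperone or cold standard; total binding had DMSO alone. Regions were assigned by cresyl violet staining.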

[11] = molecular target: T3, D(4) dopamine receptor (Rattus norvegicus); test: Binding affinity to dopamine D4 receptor in Wistar rat cortex at 5 nmol/L measured after 30 mins; settings: tested as the 18F-labelled form; method in brief: as §2
[12] = molecular target: T4, D(4) dopamine receptor (Mus musculus) (UniProt P51436); test: Binding affinity to dopamine D4 receptor in NMRI mouse cortex at 20 nmol/L after 30 mins using cresyl violet staining by In vitro autoradiography in presence of 10 uM non-radiolabeled compound; settings: tested as the 18F-labelled form
T4 sequence (whole entry): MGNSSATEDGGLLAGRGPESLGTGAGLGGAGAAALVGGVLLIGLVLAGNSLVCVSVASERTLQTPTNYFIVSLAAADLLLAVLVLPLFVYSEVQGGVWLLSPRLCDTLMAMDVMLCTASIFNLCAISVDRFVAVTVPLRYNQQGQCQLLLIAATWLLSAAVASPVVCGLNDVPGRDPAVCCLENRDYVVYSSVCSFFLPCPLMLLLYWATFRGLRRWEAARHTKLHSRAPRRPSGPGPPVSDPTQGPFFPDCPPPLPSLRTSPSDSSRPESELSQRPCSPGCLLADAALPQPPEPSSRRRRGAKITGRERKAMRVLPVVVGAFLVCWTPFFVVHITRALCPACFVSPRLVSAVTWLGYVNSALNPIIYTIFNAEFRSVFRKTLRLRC
Method in brief: (§3)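 Sagittal brain slices from female NMRI mice (2–6 months) were preincubated 10 min in 50 mmol/L Tris-HCl pH 7.4 at 22 °C. They were then incubated 30 min with 20 nmol/L [¹⁸F]-ligand plus 10 μmol/L displacer (spiperone or cold standard), or with DMSO alone for total binding. After the ¹⁸F had decayed, regions were identified by cresyl violet staining.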

[13] = molecular target: T4, D(4) dopamine receptor (Mus musculus); test: Binding affinity to dopamine D4 receptor in NMRI mouse hippocampus dentate gyrus at 20 nmol/L after 30 mins using cresyl violet staining by In vitro autoradiography in presence of 10 uM non-radiolabeled compound; assay type: tissue-based; settings: tested as the 18F-labelled form; method in brief: as §3
[14] = molecular target: T4, D(4) dopamine receptor (Mus musculus); test: Binding affinity to dopamine D4 receptor in NMRI mouse coliculus at 20 nmol/L after 30 mins using cresyl violet staining by In vitro autoradiography in presence of 10 uM non-radiolabeled compound; settings: tested as the 18F-labelled form; method in brief: as §3
[15] = molecular target: T3, D(4) dopamine receptor (Rattus norvegicus); test: Binding affinity to dopamine D4 receptor in Wistar rat hippocampus at 5 nmol/L after 30 mins using cresyl violet staining by In vitro autoradiography in presence of 10 uM non-radiolabeled compound; assay type: tissue-based; settings: tested as the 18F-labelled form; method in brief: as §2
[16] = molecular target: T4, D(4) dopamine receptor (Mus musculus); test: Binding affinity to dopamine D4 receptor in NMRI mouse hippocampus cornu ammonis 3 at 20 nmol/L after 30 mins using cresyl violet staining by In vitro autoradiography in presence of 10 uM non-radiolabeled compound; assay type: tissue-based; settings: tested as the 18F-labelled form; method in brief: as §3
[17] = molecular target: T3, D(4) dopamine receptor (Rattus norvegicus); test: Binding affinity to dopamine D4 receptor in Wistar rat thalamus at 5 nmol/L measured after 30 mins; settings: tested as the 18F-labelled form; method in brief: as §2
[18] = molecular target: T3, D(4) dopamine receptor (Rattus norvegicus); test: Binding affinity to dopamine D4 receptor in coliculus of Wistar rat at 5 nmol/L after 30 mins using cresyl violet staining by In vitro autoradiography in presence of 10 uM non-radiolabeled compound; method in brief: as §2
[19] = molecular target: T3, D(4) dopamine receptor (Rattus norvegicus); test: Binding affinity to dopamine D4 receptor in Wistar rat striatum at 5 nmol/L after 30 mins using cresyl violet staining by In vitro autoradiography in presence of 10 uM non-radiolabeled compound; settings: tested as the 18F-labelled form; method in brief: as §2
[20] = molecular target: T4, D(4) dopamine receptor (Mus musculus); test: Binding affinity to dopamine D4 receptor in NMRI mouse hippocampus at 20 nmol/L after 30 mins using cresyl violet staining by In vitro autoradiography in presence of 10 uM non-radiolabeled compound; assay type: tissue-based; settings: tested as the 18F-labelled form; method in brief: as §3
[21] = molecular target: T3, D(4) dopamine receptor (Rattus norvegicus); test: Binding affinity to dopamine D4 receptor in medial nuclei of cerebellum in Wistar rat at 5 nmol/L after 30 mins using cresyl violet staining by In vitro autoradiography in presence of 10 uM non-radiolabeled compound; assay type: tissue-based; settings: tested as the 18F-labelled form; method in brief: as §2
[22] = molecular target: T3, D(4) dopamine receptor (Rattus norvegicus); test: Binding affinity to dopamine D4 receptor in coliculus of Wistar rat at 10 nmol/L after 30 mins using cresyl violet staining by In vitro autoradiography in presence of 10 uM non-radiolabeled compound; settings: tested as the 18F-labelled form; method in brief: as §2
[23] = molecular target: T3, D(4) dopamine receptor (Rattus norvegicus); test: Binding affinity to dopamine D4 receptor in Wistar rat brain slices assessed as nonspecific binding at 10 nmol/L measured after 30 mins by In vitro autoradiography presence of nonradioactive ligand; settings: tested as the 18F-labelled form; method in brief: as §2
[24] = molecular target: T3, D(4) dopamine receptor (Rattus norvegicus); test: Binding affinity to dopamine D4 receptor in medial nuclei of cerebellum in Wistar rat at 10 nmol/L after 30 mins using cresyl violet staining by In vitro autoradiography in presence of 10 uM non-radiolabeled compound; assay type: tissue-based; settings: tested as the 18F-labelled form; method in brief: as §2
[25] = Octanol-buffer partition coefficient, log P of the compound at pH 7.4 by shake flask method

T1 sequence (P14416 whole entry): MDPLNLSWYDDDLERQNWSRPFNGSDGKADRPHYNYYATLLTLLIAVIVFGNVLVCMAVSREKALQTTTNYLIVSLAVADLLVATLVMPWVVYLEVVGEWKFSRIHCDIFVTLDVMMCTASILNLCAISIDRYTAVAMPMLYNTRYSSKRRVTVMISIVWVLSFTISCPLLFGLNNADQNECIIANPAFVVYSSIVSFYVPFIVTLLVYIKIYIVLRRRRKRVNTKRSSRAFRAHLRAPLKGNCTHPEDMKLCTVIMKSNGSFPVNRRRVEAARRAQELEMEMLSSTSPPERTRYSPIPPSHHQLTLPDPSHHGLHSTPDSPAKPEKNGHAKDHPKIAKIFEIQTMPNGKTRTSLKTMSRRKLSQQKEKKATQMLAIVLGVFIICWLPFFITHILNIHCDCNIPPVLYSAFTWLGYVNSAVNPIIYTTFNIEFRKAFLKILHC

Row | Structure (SMILES) | Ki (D(2) dopamine receptor [1]) | Ki (D(1A) dopamine receptor) | Ratio Ki (Homo sapiens [2]) | Ki [3] | Ki (D(2) dopamine receptor [4]) | Ki [5] | Ratio Ki (Homo sapiens [6]) | Ki (D(3) dopamine receptor) | Ratio Ki (Homo sapiens [7]) | Activity (CHO10001) | Ki (D(4) dopamine receptor) | logP [8] | Ki [9] | Activity [22] | logD [25] | other results
1 | Fc1ccc(CN2CCN(c3ccc4c(c3)OCCO4)CC2)cc1 | 7.6 µM | 19 µM | 3600 | 4 µM | 5.7 µM | 5.2 µM | 5000 | 3.9 µM | 6700 | Active | 0.0011 µM | 2.71 | 7 µM |  |  | 
2 | Fc1ccc(CN2CCN(c3ccc4c(c3)OCCO4)CC2)cn1 | 29 µM | 35 µM |  | 11 µM | 45 µM | 21 µM |  | 17 µM |  | Active | 0.015 µM |  | 5.8 µM | Active |  | Activity [10]: inactive; Activity [11]: Active; Activity [12]: Active; Activity [13]: Active; Activity [14]: Active; Activity [15]: inactive; Activity [16]: Active; Activity [17]: Active; Activity ([18]; 10 nmol/L, tested as the 18F-labelled form, in the assay text read “10 nmol/L” for “5 nmol/L”): Active; Activity [19]: Active; Activity [20]: Active; Activity [21]: Active
3 | Oc1cc(CN2CCN(c3ccc4c(c3)OCCO4)CC2)ccc1F | 9 µM | 15 µM | 590 | 3 µM | 6.1 µM | 6.2 µM | 830 | 4.2 µM | 1300 | Active | 0.0073 µM | 1.7 | 2.3 µM | Active | 1.78 | Activity [23]: 33%; Activity [24]: Active; Activity ([18]; 10 nmol/L, in the assay text read “10 nmol/L” for “5 nmol/L”, tested as the 18F-labelled form): Active
4 | COc1cc(CN2CCN(c3ccc4c(c3)OCCO4)CC2)ccc1F | 17 µM | 23 µM | 1400 | 3.3 µM | 16 µM | 5.6 µM | 3800 | 5.9 µM | 4000 | Active | 0.0042 µM | 2.44 | 4.2 µM |  | 2.33 | 

From ChEMBL document CHEMBL1921774, “Evaluation of 18F-labeled benzodioxine piperazine-based dopamine D4 receptor ligands: lipophilicity as a determinate of nonspecific binding” (J Med Chem, 2011)
